Data on five compounds can be found in ChEMBL document CHEMBL1126221, “Antimitotic agents: structure-activity studies with some pyridine derivatives” (J Med Chem, 1992).

In assay [1] the test system is L1210. Briefly: Concentration required to inhibit proliferation of cultured lymphoid leukemia L1210 cells to 50% growth over 48 hours. Type of assay: functional, cell-based. The conditions noted are these: Mus musculus, L1210, 48 h. Summed up:
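Cultured lymphoid leukemia L1210 cells were exposed to agent for 48 h. IC50 is the micromolar concentration that holds proliferation to 50% growth.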

The test system of assay [2] is P388. Kind of assay: Compound was evaluated for antitumor activity against mice implanted with lymphatic leukemia P388 cells (10e6 tumor cells) after intraperitoneal administration of 400 mg/kg per injection (1-5 days). To be noted: Mus musculus, P388, ip. Type of assay: functional. A digest of the protocol:
(§1)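 Mice implanted ip with 10⁶ lymphocytic leukemia P388 cells; drug given ip on days 1-5. Read-out is % increase in life span (% ILS) versus untreated controls, reported at the highest nontoxic dose tested.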

For assay [3], the system named is L1210. Kind of assay: Compound was evaluated for antitumor activity against mice implanted with lymphatic leukemia L1210 cells (10e6 tumor cells) after intraperitoneal administration of 50 mg/kg per injection. Type of assay: functional. The conditions noted are these: Mus musculus, L1210, ip.
Assay [4] has as its system P388. Briefly: Compound was evaluated for antitumor activity against mice implanted with lymphatic leukemia P388 cells (10e6 tumor cells) after intraperitoneal administration of 50 mg/kg per injection (1-5 days). Type of assay: functional. The conditions noted are these: Mus musculus, P388, ip. Summed up:
as §1

Assay [5] is described as follows: Compound's concentration required to inhibit proliferation of cultured KB cells to 50% growth during 48 hours. Type of assay: functional, cell-based. The conditions noted are these: Homo sapiens.
The test system of assay [6] is P388. Briefly: Compound was evaluated for antitumor activity against mice implanted with lymphatic leukemia P388 cells (10e6 tumor cells) after intraperitoneal administration of 100 mg/kg per injection. To be noted: Mus musculus, P388, ip. Type of assay: functional.
The test system of assay [7] is P388. Briefly: Compound was evaluated for antitumor activity against mice implanted with lymphatic leukemia P388 cells (10e6 tumor cells) after intraperitoneal administration of 5 mg/kg per injection (1-5 days). Type of assay: functional. The conditions noted are these: Mus musculus, P388, ip. Summed up: as §1

Each structure is given as a SMILES string.

Broadly, the IC50 is the point on the concentration scale where inhibition reaches its midpoint. A high value points to lower potency. As a reminder, the ILS is the gain in survival time of treated over control animals, in per cent. A high value points to much gain in survival. Take `CCOC(=O)Nc1cc(N[C@@H](C)C(=O)c2ccccc2)c([N+](=O)[O-])c(N)n1`: in the assay with L1210 [1], the IC50 amounted to 27 µM. In the assay on P388 [2], this compound displayed an ILS at 400 mg/kg of 39%. `CCOC(=O)Nc1cc(NC(c2ccccc2)c2ccccc2)c([N+](=O)[O-])c(N)n1` displayed an ILS at 50 mg/kg in the assay on L1210 [3] of 0%.

In the assay on L1210 [1], `CCOC(=O)Nc1cc(N[C@@H](C)[C@H](O)c2ccccc2)c(N)c(N)n1` registered an IC50 of 1.3 µM. Further, the ILS at 50 mg/kg in the assay on P388 [4] was 36%.

Consider `CCOC(=O)Nc1cc(N)c(N)c(N)n1`, for which half-maximal inhibition in assay [5] (IC50) was put at 10 µM. In the assay on P388 [6], this compound displayed an increase in lifespan (ILS) at 100 mg/kg of 0%. As to `CCOC(=O)Nc1cc(NC(C)/C(=N/O)c2ccc(O)cc2)c([N+](=O)[O-])c(N)n1` (centres undefined), the half-maximal inhibitory concentration (IC50) in the assay on L1210 [1] was found to be 18 µM. Further, the ILS at 5 mg/kg in the assay on P388 [7] worked out at 57%.
